Experimental data reported in PMC7382256 (Proceedings of the National Academy of Sciences of the …, 2020).
pKd: −log10 of the molar value.

How the values were obtained:
Assay type in all cases: binding
[1] = biological target: CSP26 (Caulobacter vibrioides, UniProt A0A0H3CCM2, A171L/K168R)
[2] = biological target: CSP11 (Caulobacter vibrioides, UniProt A0A0H3CCM2, K168R/R156A)
[3] = biological target: CSP6 (Caulobacter vibrioides, UniProt A0A0H3CCM2, K168R)
[4] = biological target: CSP2 (Caulobacter vibrioides, UniProt A0A0H3CCM2, K168R)
Sequence of CSP2 (A0A0H3CCM2 140-174 K168R): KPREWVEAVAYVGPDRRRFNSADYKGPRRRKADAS

[5] = biological target: CSP14 (Caulobacter vibrioides, UniProt A0A0H3CCM2, K168R/N159A)
[6] = biological target: CSP17 (Caulobacter vibrioides, UniProt A0A0H3CCM2, D162A/K168R)
[7] = biological target: CSP29 (Caulobacter vibrioides, UniProt A0A0H3CCM2, DEL158/K168R)
[8] = biological target: CSP18 (Caulobacter vibrioides, UniProt A0A0H3CCM2, K168R/Y163A)
[9] = biological target: CSP15 (Caulobacter vibrioides, UniProt A0A0H3CCM2, K168R/S160A)
[10] = biological target: CSP9 (Caulobacter vibrioides, UniProt A0A0H3CCM2, D154A/K168R)
[11] = biological target: CSP7 (Caulobacter vibrioides, UniProt A0A0H3CCM2, K168R)
[12] = biological target: CSP20 (Caulobacter vibrioides, UniProt A0A0H3CCM2, G165A/K168R)
[13] = biological target: CSP22 (Caulobacter vibrioides, UniProt A0A0H3CCM2, K168R/R167A)
[14] = biological target: CSP10 (Caulobacter vibrioides, UniProt A0A0H3CCM2, K168R/R155A)
[15] = biological target: CSP27 (Caulobacter vibrioides, UniProt A0A0H3CCM2, D172A/K168R)
[16] = biological target: CSP31 (Caulobacter vibrioides, UniProt A0A0H3CCM2, DEL160/K168R)
[17] = biological target: H6-MBP-CSP2 (Caulobacter vibrioides, UniProt A0A0H3CCM2, K168R)
Sequence of H6-MBP-CSP2 (A0A0H3CCM2 140-174 K168R): as above

[18] = biological target: CSP12 (Caulobacter vibrioides, UniProt A0A0H3CCM2, K168R/R157A)
[19] = biological target: CSP3 (Caulobacter vibrioides, UniProt A0A0H3CCM2, K168R)
Sequence of CSP3 (A0A0H3CCM2 144-172 K168R): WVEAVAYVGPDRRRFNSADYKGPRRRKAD

[20] = biological target: CSP4 (Caulobacter vibrioides, UniProt A0A0H3CCM2, K168R)
[21] = biological target: CSP16 (Caulobacter vibrioides, UniProt A0A0H3CCM2, A161L/K168R)
[22] = biological target: CSP23 (Caulobacter vibrioides, UniProt A0A0H3CCM2, K168A)
[23] = biological target: CSP30 (Caulobacter vibrioides, UniProt A0A0H3CCM2, DEL159/K168R)
[24] = biological target: CSP32 (Caulobacter vibrioides, UniProt A0A0H3CCM2, DEL161/K168R)
[25] = biological target: CSP28 (Caulobacter vibrioides, UniProt A0A0H3CCM2, DEL157/K168R)
[26] = biological target: CSP1 (Caulobacter vibrioides, UniProt A0A0H3CCM2)
Sequence of CSP1 (A0A0H3CCM2 140-174): as the sequence (A0A0H3CCM2 140-174 K168R) above, with R29K counted along it
Method in brief: (§1)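 Peptide or protein, c-di-GMP and buffer were degassed for 15 min; runs at 15 °C. Format 1: cell held about 10 µM peptide/protein and syringe about 200 µM c-di-GMP, 30 injections at 250-s spacing. Format 2 (reverse): cell held about 20 µM c-di-GMP and syringe about 100 µM peptide/protein, 18 injections at 120-s spacing. Concentrations were set by absorbance at 1-cm path.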

[27] = biological target: CSP19 (Caulobacter vibrioides, UniProt A0A0H3CCM2, K164A/K168R)
[28] = biological target: CSP21 (Caulobacter vibrioides, UniProt A0A0H3CCM2, K168R/P166A)
[29] = biological target: CSP25 (Caulobacter vibrioides, UniProt A0A0H3CCM2, K168R/K170A)
[30] = biological target: CSP13 (Caulobacter vibrioides, UniProt A0A0H3CCM2, F158A/K168R)
[31] = biological target: c-di-GMP; experiment: Isothermal titration calorimetry; conditions: ITC, 50 mM Tris·HCl pH 8.0, 100 mM NaCl, 15 °C; one-site model
Method in brief: as §1

[32] = test system: GTP; experiment: Microscale thermophoresis; conditions: N-terminally FITC-labeled CSP4
Method in brief: (§2)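 Binding of nucleotides to an N-terminally FITC-labelled, C-terminally amidated synthetic peptide (≥70% purity, dissolved in ultrapure water, concentration by spectrophotometry). Measured by microscale thermophoresis in standard-treated capillaries with blue-channel fluorescence, 30 s infrared heating at 50% of maximum laser power, then 5 s cooling. Buffer: 50 mM Tris·HCl pH 8.0, 100 mM NaCl, 0.1% polysorbate 20.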

[33] = test system: 3′3′-cGAMP; experiment: Microscale thermophoresis; conditions: N-terminally FITC-labeled CSP4
Method in brief: as §2

[34] = test system: GMP; experiment: Microscale thermophoresis; conditions: N-terminally FITC-labeled CSP4
Method in brief: as §2

[35] = test system: pGpG; experiment: Microscale thermophoresis; conditions: N-terminally FITC-labeled CSP4
Method in brief: as §2

[36] = test system: 3′3′-c-di-AMP; experiment: Microscale thermophoresis; conditions: N-terminally FITC-labeled CSP4
Method in brief: as §2

[37] = test system: 2′3′-cGAMP; experiment: Microscale thermophoresis; conditions: N-terminally FITC-labeled CSP4
Method in brief: as §2

[38] = test system: c-di-GMP; experiment: Microscale thermophoresis; conditions: N-terminally FITC-labeled CSP4
Method in brief: as §2

Compound: Nc1nc2c(ncn2[C@@H]2O[C@@H]3CO[P@](=O)(O)O[C@H]4[C@@H](O)[C@H](n5cnc6c(=O)[nH]c(N)nc65)O[C@@H]4CO[P@](=O)(O)O[C@H]3[C@H]2O)c(=O)[nH]1 [c-di-GMP, cyclic diguanylate (3'3'-c-di-GMP)]
- pKd [1]: 6.60
- pKd [2]: 5.82
- pKd [3]: 5.85
- pKd [4]: 7.72
- pKd [5]: 6.66
- pKd [6]: 6.84
- pKd [7]: 5.90
- pKd [8]: 5.36
- pKd [9]: 6.68
- pKd [10]: 5.76
- pKd [11]: 5.77
- pKd [12]: 5.12
- pKd [13]: 5.74
- pKd [14]: 5.83
- pKd [15]: 5.76
- pKd [16]: 6.36
- pKd [17]: 6.90
- pKd [18]: 6.11
- pKd [19]: 6.81
- pKd [20]: 6.75
- pKd [21]: 6.99
- pKd [22]: 5.32
- pKd [23]: 5.90
- pKd [24]: 6.47
- pKd [25]: 5.98
- pKd [26]: 6.97
- pKd [27]: 6.58
- pKd [28]: 6.46
- pKd [29]: 6.56
- pKd [30]: 6.85

Compound: RRRFNSADYKGPRRR [CSP5]
- Kd to c-di-GMP [31]: No binding

Compound: Ac-DRRRFNSADYKGPRRRKAD-NH2 [CSP4]
- binding of GTP (MST) [32]: none of the related nucleotides or CDNs was able to bind
- binding of 3′3′-cGAMP (MST) [33]: none of the related nucleotides or CDNs was able to bind
- binding of GMP (MST) [34]: none of the related nucleotides or CDNs was able to bind
- binding of pGpG (MST) [35]: none of the related nucleotides or CDNs was able to bind
- binding of 3′3′-c-di-AMP (MST) [36]: none of the related nucleotides or CDNs was able to bind
- binding of 2′3′-cGAMP (MST) [37]: none of the related nucleotides or CDNs was able to bind
- binding of c-di-GMP (MST) [38]: only c-di-GMP binding to CSP4 was observed

Compound: DRRRFNSADYKGPRRR [CSP8]
- Kd to c-di-GMP [31]: No binding
